Reference: ChEMBL document CHEMBL4765405, “Design, synthesis and biological activities of novel pleuromutilin derivatives with a substituted triazole moiety as potent antibacterial agents” (Eur J Med Chem, 2020)
Values after ≈ are worked out from the molar mass of the structure shown. Active and inactive are the calls of the source. No cut-off for these calls is given here.

Tests used:
Staphylococcus aureus [1] = assay: Antibacterial activity against Staphylococcus aureus 144 after 24 hrs by CLSI based broth micro dilution method; type: functional
Outline: (§1)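 Broth microdilution run per CLSI. MRSA ATCC 43300 served as the QC strain, with the CLSI QC range as reference. S. aureus AD3 and 144 are clinical isolates from Guangdong Province. Pleuromutilin and tiamulin were run as reference drugs.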

Escherichia coli [2] = assay: Bactericidal activity against Escherichia coli ATCC 25922 preincubated 16 to 20 hrs followed by subculturing and measured after over night; type: functional
Outline: (§2)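 MBC by CLSI broth microdilution on the same strain panel: S. aureus ATCC 43300, ATCC 29213, clinical isolates AD3 and 144, E. coli ATCC 25922; ATCC 43300 served as QC strain.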

Staphylococcus aureus [3] = assay: Bactericidal activity against Staphylococcus aureus 144 preincubated 16 to 20 hrs followed by subculturing and measured after over night; type: functional; outline: as §2
Staphylococcus aureus [4] = assay: Bactericidal activity against Staphylococcus aureus ATCC 29213 preincubated 16 to 20 hrs followed by subculturing and measured after over night; type: functional; outline: as §2
Staphylococcus aureus [5] = assay: Antibacterial activity against Staphylococcus aureus AD3 after 24 hrs by CLSI based broth micro dilution method; type: functional
Outline: (§3)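 CLSI broth microdilution MIC against S. aureus ATCC 43300 (MRSA), ATCC 29213, clinical isolates AD3 and 144 (Guangdong Province), and E. coli ATCC 25922; ATCC 43300 served as QC strain, with the CLSI quality control range as reference.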

Staphylococcus aureus [6] = assay: Antibacterial activity against Staphylococcus aureus ATCC 29213 after 24 hrs by CLSI based broth micro dilution method; type: functional; outline: as §1
Staphylococcus aureus [7] = assay: Antibacterial activity against methicillin-resistant Staphylococcus aureus ATCC 43300 after 24 hrs by CLSI based broth micro dilution method; type: functional; outline: as §1
Staphylococcus aureus [8] = assay: Bactericidal activity against methicillin-resistant Staphylococcus aureus ATCC 43300 preincubated 16 to 20 hrs followed by subculturing and measured after over night; type: functional
Outline: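 MBC determined by the CLSI broth microdilution method against MRSA ATCC 43300, with ATCC 43300 also serving as the QC strain. Pleuromutilin and tiamulin were reference drugs.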

[9] = Ratio of MBC for bactericidal activity against methicillin-resistant Staphylococcus aureus ATCC 43300 to MIC for antibacterial activity against methicillin-resistant Staphylococcus aureus ATCC 4330; type: functional
Staphylococcus aureus [10] = assay: Bactericidal activity against Staphylococcus aureus AD3 preincubated 16 to 20 hrs followed by subculturing and measured after over night; type: functional; outline: as §2
Escherichia coli [11] = assay: Antibacterial activity against Escherichia coli ATCC 25922 after 24 hrs by CLSI based broth micro dilution method; type: functional; outline: as §3
Staphylococcus aureus [12] = assay: Bactericidal activity against methicillin-resistant Staphylococcus aureus ATCC 43300 assessed as reduction in bacterial growth at > 8 time of MIC concentration preincubated up to 24 hrs followed by subculturing and measured after 20 hrs by time-kill assay; type: functional, organism-based; conditions: time hrs <=44

Row | Structure (SMILES) | MIC (Staphylococcus aureus [1]) [µg/mL] | MBC (Escherichia coli [2]) [µg/mL] | MBC (Staphylococcus aureus [3]) [µg/mL] | MBC (Staphylococcus aureus [4]) [µg/mL] | MIC (Staphylococcus aureus [5]) [µg/mL] | MIC (Staphylococcus aureus [6]) [µg/mL] | MIC (Staphylococcus aureus [7]) [µg/mL] | MBC (Staphylococcus aureus [8]) [µg/mL] | Ratio [9] | MBC (Staphylococcus aureus [10]) [µg/mL] | MIC (Escherichia coli [11]) [µg/mL] | Activity (Staphylococcus aureus [12])
1 | C=C[C@]1(C)C[C@@H](OC(=O)CSc2ccccc2NC(=O)Cn2cc(CN3CCCCC3)nn2)[C@]2(C)[C@H](C)CC[C@]3(CCC(=O)[C@H]32)[C@@H](C)[C@@H]1O | 1 (≈ 1.45 µM) | > 32 | 1 (≈ 1.45 µM) | 0.5 (≈ 0.723 µM) | 0.5 (≈ 0.723 µM) | 0.5 (≈ 0.723 µM) | 0.5 (≈ 0.723 µM) | 2 (≈ 2.89 µM) | 1 | 0.5 (≈ 0.723 µM) | > 32 | 
2 | C=C[C@]1(C)C[C@@H](OC(=O)CSc2ccccc2NC(=O)Cn2cc(CN3CCN(c4cccc(F)c4)CC3)nn2)[C@]2(C)[C@H](C)CC[C@]3(CCC(=O)[C@H]32)[C@@H](C)[C@@H]1O | 1 (≈ 1.27 µM) | > 32 | 2 (≈ 2.54 µM) | 0.5 (≈ 0.635 µM) | 0.5 (≈ 0.635 µM) | 0.5 (≈ 0.635 µM) | 1 (≈ 1.27 µM) | 2 (≈ 2.54 µM) | 1 | 1 (≈ 1.27 µM) | > 32 | 
3 | C=C[C@]1(C)C[C@@H](OC(=O)CSc2ccccc2NC(=O)Cn2cc(CN3CCCC3)nn2)[C@]2(C)[C@H](C)CC[C@]3(CCC(=O)[C@H]32)[C@@H](C)[C@@H]1O | 0.25 (≈ 0.369 µM) | > 32 | 0.5 (≈ 0.738 µM) | 4 (≈ 5.9 µM) | 0.25 (≈ 0.369 µM) | 0.25 (≈ 0.369 µM) | 0.25 (≈ 0.369 µM) | 0.5 (≈ 0.738 µM) | 1 | 0.5 (≈ 0.738 µM) | > 32 | 
4 | C=C[C@]1(C)C[C@@H](OC(=O)CSc2ccccc2NC(=O)Cn2cc(CN3CCN(c4ccccc4O)CC3)nn2)[C@]2(C)[C@H](C)CC[C@]3(CCC(=O)[C@H]32)[C@@H](C)[C@@H]1O | 1 (≈ 1.27 µM) | > 32 | 2 (≈ 2.55 µM) | 1 (≈ 1.27 µM) | 1 (≈ 1.27 µM) | 1 (≈ 1.27 µM) | 0.5 (≈ 0.637 µM) | 1 (≈ 1.27 µM) | 1 | 2 (≈ 2.55 µM) | > 32 | 
5 | C=C[C@]1(C)C[C@@H](OC(=O)CSc2ccccc2NC(=O)Cn2cc(CN3CCN(c4ccc([N+](=O)[O-])cc4)CC3)nn2)[C@]2(C)[C@H](C)CC[C@]3(CCC(=O)[C@H]32)[C@@H](C)[C@@H]1O | 0.25 (≈ 0.307 µM) | > 32 | 0.25 (≈ 0.307 µM) | 0.125 (≈ 0.154 µM) | 0.25 (≈ 0.307 µM) | 0.125 (≈ 0.154 µM) | 0.125 (≈ 0.154 µM) | 0.25 (≈ 0.307 µM) | 1 | 0.5 (≈ 0.614 µM) | > 32 | Active
6 | C=C[C@]1(C)C[C@@H](OC(=O)CSc2ccccc2NC(=O)Cn2cc(CN3CCN(c4ccccc4Cl)CC3)nn2)[C@]2(C)[C@H](C)CC[C@]3(CCC(=O)[C@H]32)[C@@H](C)[C@@H]1O | 2 (≈ 2.49 µM) | > 32 | 4 (≈ 4.98 µM) | 2 (≈ 2.49 µM) | 2 (≈ 2.49 µM) | 1 (≈ 1.24 µM) | 1 (≈ 1.24 µM) | 2 (≈ 2.49 µM) | 1 | 2 (≈ 2.49 µM) | > 32 | 
7 | C=C[C@]1(C)C[C@@H](OC(=O)CSc2ccccc2NC(=O)Cn2cc(CN3CCN(C)CC3)nn2)[C@]2(C)[C@H](C)CC[C@]3(CCC(=O)[C@H]32)[C@@H](C)[C@@H]1O | 0.5 (≈ 0.707 µM) | > 32 | 2 (≈ 2.83 µM) | 0.5 (≈ 0.707 µM) | 0.5 (≈ 0.707 µM) | 0.25 (≈ 0.354 µM) | 0.25 (≈ 0.354 µM) | 0.5 (≈ 0.707 µM) | 1 | 1 (≈ 1.41 µM) | > 32 | 
8 | C=C[C@]1(C)C[C@@H](OC(=O)CSc2ccccc2NC(=O)Cn2cc(CN3CCN(c4ccc(Cl)cc4)CC3)nn2)[C@]2(C)[C@H](C)CC[C@]3(CCC(=O)[C@H]32)[C@@H](C)[C@@H]1O | 2 (≈ 2.49 µM) | > 32 | 2 (≈ 2.49 µM) | 4 (≈ 4.98 µM) | 2 (≈ 2.49 µM) | 1 (≈ 1.24 µM) | 0.5 (≈ 0.622 µM) | 1 (≈ 1.24 µM) | 1 | 4 (≈ 4.98 µM) | > 32 | 
9 | C=C[C@]1(C)C[C@@H](OC(=O)CSc2ccccc2NC(=O)Cn2cc(CN3CCN(c4cccc(Cl)c4)CC3)nn2)[C@]2(C)[C@H](C)CC[C@]3(CCC(=O)[C@H]32)[C@@H](C)[C@@H]1O | 2 (≈ 2.49 µM) | > 32 | 4 (≈ 4.98 µM) | 1 (≈ 1.24 µM) | 2 (≈ 2.49 µM) | 1 (≈ 1.24 µM) | 2 (≈ 2.49 µM) | 4 (≈ 4.98 µM) | 1 | 2 (≈ 2.49 µM) | > 32 | 
10 | C=C[C@]1(C)C[C@@H](OC(=O)CSc2ccccc2NC(=O)Cn2cc(CN3CCN(c4ccccc4C)CC3)nn2)[C@]2(C)[C@H](C)CC[C@]3(CCC(=O)[C@H]32)[C@@H](C)[C@@H]1O | 1 (≈ 1.28 µM) | > 32 | 4 (≈ 5.11 µM) | 2 (≈ 2.55 µM) | 2 (≈ 2.55 µM) | 1 (≈ 1.28 µM) | 1 (≈ 1.28 µM) | 1 (≈ 1.28 µM) | 1 | 4 (≈ 5.11 µM) | > 32 | 
11 | C=C[C@]1(C)C[C@@H](OC(=O)CSc2ccccc2NC(=O)Cn2cc(CN3CCN(c4ccccc4[N+](=O)[O-])CC3)nn2)[C@]2(C)[C@H](C)CC[C@]3(CCC(=O)[C@H]32)[C@@H](C)[C@@H]1O | 0.5 (≈ 0.614 µM) | > 32 | 2 (≈ 2.46 µM) | 0.25 (≈ 0.307 µM) | 0.5 (≈ 0.614 µM) | 0.25 (≈ 0.307 µM) | 0.5 (≈ 0.614 µM) | 1 (≈ 1.23 µM) | 1 | 1 (≈ 1.23 µM) | > 32 | 
12 | C=C[C@]1(C)C[C@@H](OC(=O)CSc2ccccc2NC(=O)Cn2cc(CN3CCN(c4ccccc4OC)CC3)nn2)[C@]2(C)[C@H](C)CC[C@]3(CCC(=O)[C@H]32)[C@@H](C)[C@@H]1O | 1 (≈ 1.25 µM) | > 32 | 4 (≈ 5.01 µM) | 2 (≈ 2.5 µM) | 1 (≈ 1.25 µM) | 1 (≈ 1.25 µM) | 0.5 (≈ 0.626 µM) | 1 (≈ 1.25 µM) | 1 | 2 (≈ 2.5 µM) | > 32 | 
13 | C=C[C@]1(C)C[C@@H](OC(=O)CSc2ccccc2NC(=O)Cn2cc(CN3CCN(c4cccc([N+](=O)[O-])c4)CC3)nn2)[C@]2(C)[C@H](C)CC[C@]3(CCC(=O)[C@H]32)[C@@H](C)[C@@H]1O | 0.25 (≈ 0.307 µM) | > 32 | 0.5 (≈ 0.614 µM) | 0.25 (≈ 0.307 µM) | 0.25 (≈ 0.307 µM) | 0.25 (≈ 0.307 µM) | 0.125 (≈ 0.154 µM) | 0.25 (≈ 0.307 µM) | 1 | 0.5 (≈ 0.614 µM) | > 32 | Active
14 | C=C[C@]1(C)C[C@@H](OC(=O)CSc2ccccc2NC(=O)Cn2cc(CN3CCN(c4ccc(C)cc4)CC3)nn2)[C@]2(C)[C@H](C)CC[C@]3(CCC(=O)[C@H]32)[C@@H](C)[C@@H]1O | 1 (≈ 1.28 µM) | > 32 | 2 (≈ 2.55 µM) | 0.5 (≈ 0.639 µM) | 1 (≈ 1.28 µM) | 0.5 (≈ 0.639 µM) | 1 (≈ 1.28 µM) | 4 (≈ 5.11 µM) | 1 | 2 (≈ 2.55 µM) | > 32 | 
15 | C=C[C@]1(C)C[C@@H](OC(=O)CSc2ccccc2NC(=O)Cn2cc(CN3CCC(O)CC3)nn2)[C@]2(C)[C@H](C)CC[C@]3(CCC(=O)[C@H]32)[C@@H](C)[C@@H]1O | 1 (≈ 1.41 µM) | > 32 | 2 (≈ 2.83 µM) | 1 (≈ 1.41 µM) | 1 (≈ 1.41 µM) | 1 (≈ 1.41 µM) | 1 (≈ 1.41 µM) | 2 (≈ 2.83 µM) | 1 | 1 (≈ 1.41 µM) | > 32 | 
16 | C=C[C@]1(C)C[C@@H](OC(=O)CSc2ccccc2NC(=O)Cn2cc(CN3CCN(c4ccc(O)cc4)CC3)nn2)[C@]2(C)[C@H](C)CC[C@]3(CCC(=O)[C@H]32)[C@@H](C)[C@@H]1O | 2 (≈ 2.55 µM) | > 32 | 8 (≈ 10.2 µM) | 4 (≈ 5.1 µM) | 2 (≈ 2.55 µM) | 2 (≈ 2.55 µM) | 2 (≈ 2.55 µM) | 4 (≈ 5.1 µM) | 1 | 4 (≈ 5.1 µM) | > 32 | 
17 | C=C[C@]1(C)C[C@@H](OC(=O)CSc2ccccc2NC(=O)Cn2cc(CN3CCN(c4ccc(OC)cc4)CC3)nn2)[C@]2(C)[C@H](C)CC[C@]3(CCC(=O)[C@H]32)[C@@H](C)[C@@H]1O | 1 (≈ 1.25 µM) | > 32 | 2 (≈ 2.5 µM) | 0.5 (≈ 0.626 µM) | 1 (≈ 1.25 µM) | 0.5 (≈ 0.626 µM) | 1 (≈ 1.25 µM) | 1 (≈ 1.25 µM) | 1 | 1 (≈ 1.25 µM) | > 32 | 
